In ChEMBL document CHEMBL1125331, “6-Hydroxy-3-n-propyl-2,3,4,5-tetrahydro-1H-3-benzazepine and analogs: new centrally acting 5-HT1A receptor agonists” (J Med Chem, 1992):
Several values for one entry are separate records, joined by “and”; a condition that tells them apart may be missing. Equal values may be shown once.

How the values were obtained:
Rattus norvegicus [1] = assay: Effect evaluated in vivo on 5-HTP accumulation in corpus striatum after subcutaneous administration; format: functional
In short: (§1)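 Male Sprague-Dawley rats (200–300 g) were pretreated with reserpine 5 mg/kg sc 18 h beforehand. Test drug was given at neutral pH, 5 mL/kg. Aromatic amino acid decarboxylase was blocked with NSD 1015. 5-HTP in the dissected brain region was assayed by HPLC with electrochemical detection.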

Rattus norvegicus [2] = assay: Effect evaluated in vivo on 5-HTP accumulation in NE-rich hemispheres at ED50 umol/kg after subcutaneous administration; format: functional; conditions: sc; in short: as §1
Rattus norvegicus [3] = assay: Effect evaluated in vivo on 5-HTP accumulation in NE-rich hemispheres at a 50 dose uM/kg(sc); format: functional; in short: as §1
Rattus norvegicus [4] = assay: Effect evaluated in vivo on 5-HTP accumulation in NE-rich hemispheres at a 3.1 dose uM/kg(sc); format: functional; in short: as §1
Rattus norvegicus [5] = assay: Effect evaluated in vivo on 5-HTP accumulation in limbic system at a dose 3.1 umol/kg (s.c.); format: functional
In short: (§2)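 Male Sprague-Dawley rats (200–300 g) were pretreated with reserpine 5 mg/kg sc 18 h before. Test compound was given sc at 5 mL/kg in neutral solution. 5-HT synthesis rate was indexed by […] 5-HTP accumulation after decarboxylase inhibition with NSD 1015, measured by HPLC-electrochemical detection. Dose-response used 4–6 dose levels, n = 4.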

Rattus norvegicus [6] = assay: Effect evaluated in vivo on 5-HTP accumulation in corpus striatum at a dose 3.1 umol/kg (s.c.); format: functional; in short: as §1
Rattus norvegicus [7] = assay: Effect evaluated in vivo on 5-HTP accumulation in corpus striatum at ED50 umol/kg after subcutaneous administration; format: functional; conditions: sc; in short: as §1
Rattus norvegicus [8] = assay: The compound was tested in vivo for locomotor activity in rats at 0.2 umol/kg after subcutaneous administration
Rattus norvegicus [9] = assay: Effect evaluated in vivo on 5-HTP accumulation in limbic system after subcutaneous administration; format: functional; conditions: sc; in short: as §1
Rattus norvegicus [10] = assay: Effect evaluated in vivo on 5-HTP accumulation in corpus striatum at a dose 50 umol/kg (s.c.); format: functional; in short: as §1
Rattus norvegicus [11] = assay: Effect evaluated in vivo on 5-HTP accumulation in NE-rich hemispheres at a 12.5 dose uM/kg(sc); format: functional; in short: as §1
Rattus norvegicus [12] = assay: Effect evaluated in vivo on 5-HTP accumulation in limbic system at a dose 12.5 umol/kg (s.c.); format: functional; in short: as §2
Rattus norvegicus [13] = assay: Effect evaluated in vivo on 5-HTP accumulation in limbic system at a dose 50 umol/kg (s.c.); format: functional; in short: as §2
Rattus norvegicus [14] = assay: Effect evaluated in vivo on 5-HTP accumulation in NE-rich hemispheres at a 25 dose uM/kg(sc); format: functional; in short: as §1
Rattus norvegicus [15] = assay: Effect evaluated in vivo on 5-HTP accumulation in corpus striatum at a dose 100 umol/kg (s.c.); format: functional; in short: as §1
Rattus norvegicus [16] = assay: Effect evaluated in vivo on 5-HTP accumulation in NE-rich hemispheres at a 0.39 dose uM/kg(sc); format: functional; in short: as §1
Rattus norvegicus [17] = assay: Effect evaluated in vivo on 5-HTP accumulation in corpus striatum at a dose 0.39 umol/kg (s.c.); format: functional; in short: as §1
Rattus norvegicus [18] = assay: Effect evaluated in vivo on 5-HTP accumulation in limbic system at a dose 100 umol/kg (s.c.); format: functional; in short: as §2
Rattus norvegicus [19] = assay: Effect evaluated in vivo on 5-HTP accumulation in limbic system at a dose 25 umol/kg (s.c.); format: functional; in short: as §2
D(2) dopamine receptor = D(2) dopamine receptor (Rattus norvegicus, UniProt P61169); assay: Inhibitory activity against Dopamine receptor D2 in rats using [3H]spiperone as radioligand
In short: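 Rat striatal membranes in 50 mM potassium phosphate buffer pH 7.4 were incubated with 0.5 nM [3H]spiperone for 10 min at 37 °C. Specific binding was defined with 10 μM 6,7-ADTN.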

Rattus norvegicus [20] = assay: Effect evaluated in vivo on 5-HTP accumulation in NE-rich hemispheres at a 100 dose uM/kg(sc); format: functional; in short: as §1
Rattus norvegicus [21] = assay: Effect evaluated in vivo on 5-HTP accumulation in corpus striatum at a dose 0.20 umol/kg (s.c.); format: functional; in short: as §1
Rattus norvegicus [22] = assay: Effect evaluated in vivo on 5-HTP accumulation in limbic system at a dose 1.56 umol/kg (s.c.); format: functional; in short: as §2
Rattus norvegicus [23] = assay: Effect evaluated in vivo on 5-HTP accumulation in limbic system at a dose 0.39 umol/kg (s.c.); format: functional; in short: as §1
Rattus norvegicus [24] = assay: Effect evaluated in vivo on 5-HTP accumulation in corpus striatum at a dose 25 umol/kg (s.c.); format: functional; in short: as §1
Rattus norvegicus [25] = assay: Effect evaluated in vivo on 5-HTP accumulation in corpus striatum at a dose 1.56 umol/kg (s.c.); format: functional; in short: as §1
Rattus norvegicus [26] = assay: Effect evaluated in vivo on 5-HTP accumulation in NE-rich hemispheres at a 1.56 dose uM/kg(sc); format: functional; in short: as §1
Rattus norvegicus [27] = assay: Effect evaluated in vivo on 5-HTP accumulation in limbic system at a dose 0.20 umol/kg (s.c.); format: functional; in short: as §1
Rattus norvegicus [28] = assay: Effect evaluated in vivo on 5-HTP accumulation in NE-rich hemispheres at a 0.20 dose uM/kg(sc); format: functional; in short: as §1
[29] = target: T1, 5-hydroxytryptamine receptor 1A (Rattus norvegicus, UniProt P19327); assay: Inhibitory activity against 5-hydroxytryptamine 1A receptor in rats, using [3H]8-OH-DPAT as radioligand
T1 sequence (P19327 whole entry): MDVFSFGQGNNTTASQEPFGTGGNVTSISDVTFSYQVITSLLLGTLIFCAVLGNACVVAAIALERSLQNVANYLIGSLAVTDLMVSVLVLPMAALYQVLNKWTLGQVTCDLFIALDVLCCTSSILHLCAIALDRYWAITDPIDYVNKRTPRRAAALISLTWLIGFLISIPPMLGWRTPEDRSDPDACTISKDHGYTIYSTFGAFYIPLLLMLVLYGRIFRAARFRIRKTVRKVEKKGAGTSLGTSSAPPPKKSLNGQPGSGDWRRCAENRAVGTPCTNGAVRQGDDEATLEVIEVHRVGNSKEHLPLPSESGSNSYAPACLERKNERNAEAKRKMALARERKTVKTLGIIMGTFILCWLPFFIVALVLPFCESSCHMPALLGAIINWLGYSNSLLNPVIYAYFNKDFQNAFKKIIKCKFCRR
In short: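 Rat whole-brain membranes (minus brainstem and cerebellum) in 50 mM Tris pH 8.0 with 120 mM NaCl, 4 mM CaCl2, 4 mM MgCl2 and 10 μM pargyline. Rapid filtration, then scintillation counting. Nonspecific binding defined with 10 μM 5-HT. IC50 by semi-log plot and linear regression.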

Rattus norvegicus [30] = assay: Effect evaluated in vivo on 5-HTP accumulation in NE-rich hemispheres at a dose uM/kg(sc); format: functional; in short: as §1
Rattus norvegicus [31] = assay: The compound was tested in vivo for locomotor activity in rats at 50 umol/kg after subcutaneous administration; format: functional
In short: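 Male Sprague-Dawley rats received reserpine 5 mg/kg sc in the neck 18 h before testing. Test compound was given sc in the neck (n = 4). Rats were placed singly in photocell motility meters immediately after dosing, and counts were accumulated over 30 min (tests 9 a.m.–1 p.m.). Gross behaviour, including 5-HT syndrome, was observed throughout.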

Rattus norvegicus [32] = assay: Effect evaluated in vivo on 5-HTP accumulation in limbic system at a dose uM/kg(sc); format: functional; in short: as §2
Rattus norvegicus [33] = assay: Effect evaluated in vivo on 5-HTP accumulation in corpus striatum at a dose uM/kg(sc); format: functional; in short: as §1
Rattus norvegicus [34] = assay: Effect evaluated in vivo on 5-HT synthesis in limbic system at ED50 umol/kg after subcutaneous administration; conditions: sc
Rattus norvegicus [35] = assay: Effect evaluated in vivo on DA synthesis in limbic system at ED50 umol/kg after subcutaneous administration; format: functional
In short: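 Male Sprague-Dawley rats (200–300 g) pretreated with reserpine (5 mg/kg sc, 18 h before), then given the test drug sc; neutral solutions at 5 mL/kg. Dopa accumulation after decarboxylase inhibition with NSD 1015 indexes DA synthesis rate in limbic tissue, assayed by HPLC with electrochemical detection.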

Rattus norvegicus [36] = assay: Effect evaluated in vivo on DA synthesis in limbic system at ED50 umol/kg after peroral administration; format: functional
In short: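 Oral dosing in male Sprague-Dawley rats (200–300 g) pretreated with reserpine 5 mg/kg sc 18 h before. After decarboxylase inhibition with NSD 1015, brain 5-HTP or dopa accumulation (HPLC-electrochemical detection) indexed 5-HT synthesis, DA synthesis (limbic) or NE synthesis (hemispheres, mainly cortex).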

D(2) dopamine receptor, sequence (P61169 whole entry): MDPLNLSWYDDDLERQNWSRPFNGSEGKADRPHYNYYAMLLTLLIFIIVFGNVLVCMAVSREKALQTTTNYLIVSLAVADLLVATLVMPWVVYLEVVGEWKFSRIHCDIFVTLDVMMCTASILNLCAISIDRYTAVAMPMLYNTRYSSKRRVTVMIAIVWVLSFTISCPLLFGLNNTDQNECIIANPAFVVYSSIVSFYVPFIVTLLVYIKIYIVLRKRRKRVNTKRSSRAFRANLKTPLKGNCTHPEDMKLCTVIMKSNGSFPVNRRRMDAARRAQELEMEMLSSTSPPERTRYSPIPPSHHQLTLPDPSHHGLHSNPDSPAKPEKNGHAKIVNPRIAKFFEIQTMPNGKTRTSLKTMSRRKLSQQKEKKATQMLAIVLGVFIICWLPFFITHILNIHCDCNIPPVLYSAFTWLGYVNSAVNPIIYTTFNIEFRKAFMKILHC

Compound: CN1CCc2cccc(O)c2CC1
- Control (Rattus norvegicus [1]): 70%
- ED50 (Rattus norvegicus [2]): 12 µmol/kg
- Control (Rattus norvegicus [3]): 58%
- Control (Rattus norvegicus [4]): 96%
- Control (Rattus norvegicus [5]): 106%
- Control (Rattus norvegicus [6]): 104%
- ED50 (Rattus norvegicus [7]): 11 µmol/kg
- Locomotor activity (Rattus norvegicus [8]): 6
- ED50 (Rattus norvegicus [9]): 10 µmol/kg
- Control (Rattus norvegicus [10]): 54%
- Control (Rattus norvegicus [11]): 73%
- Control (Rattus norvegicus [12]): 72%
- Control (Rattus norvegicus [13]): 57%

Compound: CCCN1CCc2ccc(O)cc2CC1
- Control (Rattus norvegicus [14]): 113%
- Control (Rattus norvegicus [15]): 77%
- Control (Rattus norvegicus [16]): 119%
- Control (Rattus norvegicus [17]): 106%
- Control (Rattus norvegicus [18]): 81%
- Control (Rattus norvegicus [19]): 105%
- IC50 (D(2) dopamine receptor): 10000 nM
- Control (Rattus norvegicus [20]): 78%
- Control (Rattus norvegicus [21]): 118%
- Control (Rattus norvegicus [22]): 80%
- Control (Rattus norvegicus [23]): 121%
- Control (Rattus norvegicus [24]): 107%
- Control (Rattus norvegicus [25]): 110%
- Control (Rattus norvegicus [26]): 114%
- Control (Rattus norvegicus [27]): 122%
- Control (Rattus norvegicus [28]): 128%

Compound: CCCCN1CCc2cccc(O)c2CC1
- IC50 [29]: 420 nM
- Control (Rattus norvegicus [30]): 108%
- IC50 (D(2) dopamine receptor): 12000 nM
- Locomotor activity (Rattus norvegicus [31]): 19
- Control (Rattus norvegicus [32]): 84%
- Control (Rattus norvegicus [33]): 111%

Compound: CCN1CCc2cccc(OC)c2CC1
- Control (Rattus norvegicus [3]): 64%
- IC50 [29]: 210 nM
- IC50 (D(2) dopamine receptor): 2200 nM
- Locomotor activity (Rattus norvegicus [31]): 62
- Control (Rattus norvegicus [10]): 66%
- Control (Rattus norvegicus [13]): 66%

Compound: CCCN(CCC)C1CCc2cccc(O)c2C1 (stereo not given) [8-OH-DPAT]
- ED50 (Rattus norvegicus [34]): 0.052 µmol/kg
- ED50 (Rattus norvegicus [35]): 0.052 µM/kg and 0.063 µM/kg
- ED50 (Rattus norvegicus [36]): 3 µM/kg and 7.9 µM/kg and 7.6 µM/kg
- Locomotor activity (Rattus norvegicus [8]): 66
